The subject of data set [1] is Mus musculus. Kind of data set: Wound healing activity in Swiss albino mouse circular excision wound model assessed as hydroxyproline content in skin applied topically qd after 7 days by spectrophotometric analysis. It is filed as functional. The method, boiled down: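 Skin from ointment-treated mouse wounds (7 days) dried at 60–70 °C to constant weight, then hydrolyzed in 6 N HCl for 3 h at 130 °C. Hydrolysate neutralized to pH 7, oxidized with chloramine T and reacted with Ehrlich reagent at 60 °C. Read at 557 nm and reported as mg/g with S.E.M.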

Data set [2] is filed under the species Bos taurus. Kind of data set: Inhibition of bovine hyaluronidase assessed as sodium hyaluronate conversion to N-acetylglucosamine at 50 ug/ml by spectrophotometric analysis relative to control.
The species named for data set [3] is Bos taurus. Kind of data set: Inhibition of bovine hyaluronidase assessed as sodium hyaluronate conversion to N-acetylglucosamine at 100 ug/ml by spectrophotometric analysis relative to control.
Data set [4] has as its system Hathewaya histolytica. Kind of data set: Inhibition of Clostridium histolyticum collagenase using N-[3-(2-Furyl)acryloyl]-Leu-Gly-Pro-Ala as substrate at 50 ug/ml after 15 mins by spectrophotometric analysis relative to control. The gist of the method: (§1)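 Samples dissolved in DMSO and diluted in 50 mM Tricine buffer (0.4 M NaCl, 0.01 M CaCl2, pH 7.5). Clostridium histolyticum collagenase and sample preincubated 5 min at 25 °C, then incubated 15 min. FALGPA substrate, prepared at 2 mM in the same buffer, was then added. Inhibition given as % with S.E.M.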

Data set [5] relates to Hathewaya histolytica. Kind of data set: Inhibition of Clostridium histolyticum collagenase using N-[3-(2-Furyl)acryloyl]-Leu-Gly-Pro-Ala as substrate at 100 ug/ml after 15 mins by spectrophotometric analysis relative to control. The method, boiled down:
as §1

In data set [6] the target is T1, Neutrophil elastase (Homo sapiens) (UniProt P08246).
T1 sequence (whole entry): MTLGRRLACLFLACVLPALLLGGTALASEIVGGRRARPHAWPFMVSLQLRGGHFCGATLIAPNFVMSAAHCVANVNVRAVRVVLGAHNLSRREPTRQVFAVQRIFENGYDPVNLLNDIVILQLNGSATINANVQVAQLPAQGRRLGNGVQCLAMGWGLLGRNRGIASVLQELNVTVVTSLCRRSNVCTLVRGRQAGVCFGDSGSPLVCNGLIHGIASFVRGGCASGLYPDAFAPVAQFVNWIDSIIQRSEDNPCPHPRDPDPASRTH
Kind of data set: Inhibition of human neutrophil elastase assessed as N-methoxysuccinyl-Ala-Ala-Pro-Val p-nitroanilide conversion to p-nitroaniline at 50 ug/ml after 1 hr by spectrophotometric analysis relative to control. The gist of the method: (§2)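 Sample and human neutrophil elastase (17 mU/ml) mixed in 0.1 M Tris–HCl, pH 7.5, and held 5 min at 25 °C. MeOSuc-Ala-Ala-Pro-Val p-nitroanilide was added and the mixture incubated 1 h at 37 °C. Reaction stopped with soybean trypsin inhibitor (1 mg/ml); p-nitroaniline absorbance read immediately. Inhibition given as % with S.E.M.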

Data set [7] has as its target T1, Neutrophil elastase (Homo sapiens). Kind of data set: Inhibition of human neutrophil elastase assessed as N-methoxysuccinyl-Ala-Ala-Pro-Val p-nitroanilide conversion to p-nitroaniline at 100 ug/ml after 1 hr by spectrophotometric analysis relative to control. The method, boiled down:
as §2

Data set [8] relates to HaCaT. Kind of data set: Wound healing activity in human HaCaT cells assessed as wound closure rate at 5 uM after 24 hrs by inverted microscopic analysis. In kind it is functional, cell-based. The method, boiled down:
(§3)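 Confluent HaCaT monolayers scratched with a pipette tip, washed, re-fed with medium and exposed to compound for 24 h; 20% (v/v) platelet lysate served as positive control. Cells fixed in 3.7% formaldehyde and stained with 0.1% toluidine blue. Wound width measured by inverted microscope with camera at 0 and 24 h; closure taken as the width difference. Results expressed relative to control mean (100%), two independent experiments, n = 20 each.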

Data set [9] has as its system HaCaT. Kind of data set: Wound healing activity in human HaCaT cells assessed as wound closure rate at 2.5 ug/mL after 24 hrs by inverted microscopic analysis. It is filed as functional, cell-based. The gist of the method:
as §3

The subject of data set [10] is HaCaT. Kind of data set: Wound healing activity in human HaCaT cells assessed as wound closure rate at 2.2 ug/mL after 24 hrs by inverted microscopic analysis. In kind it is functional, cell-based. The method, boiled down: as §3
Data set [11] relates to HaCaT. Kind of data set: Wound healing activity in human HaCaT cells assessed as wound closure rate at 2 ug/mL after 24 hrs by inverted microscopic analysis. It is filed as functional, cell-based. The gist of the method:
as §3

For data set [12], the system named is HaCaT. Kind of data set: Wound healing activity in human HaCaT cells assessed as wound closure rate at 2.1 ug/mL after 24 hrs by inverted microscopic analysis. In kind it is functional, cell-based. The method, boiled down:
as §3

Data set [13] relates to Mus musculus. Kind of data set: Wound healing activity in Swiss albino mouse circular excision wound model assessed as wound contraction applied topically qd after 10 days (reference value: 6.29%). It is filed as functional.
Data set [14] relates to Mus musculus. Kind of data set: Wound healing activity in Swiss albino mouse circular excision wound model assessed as wound contraction applied topically qd after 8 days (reference value: 2.18%). In kind it is functional.
For data set [15], the system named is Mus musculus. Kind of data set: Wound healing activity in Swiss albino mouse circular excision wound model assessed as wound contraction applied topically qd after 6 days (reference value: 3.41%). In kind it is functional.
Data set [16] relates to Mus musculus. Kind of data set: Wound healing activity in Swiss albino mouse circular excision wound model assessed as wound contraction applied topically qd after 4 days relative to control. It is filed as functional. Further details: concentration or dose not given beside the values.
For data set [17], the system named is Mus musculus. Kind of data set: Wound healing activity in Swiss albino mouse circular excision wound model assessed as wound contraction applied topically qd after 2 days relative to control. It is filed as functional. Details: concentration or dose not given beside the values.
In data set [18] the test system is Mus musculus. Kind of data set: Wound healing activity in Swiss albino mouse circular excision wound model assessed as wound contraction applied topically qd measured on the same day relative to control. It is filed as functional. Further details: concentration or dose not given beside the values.
The test system of another data set is Rattus norvegicus. Kind of data set: Wound healing activity in Sprague-Dawley rat linear incision wound model assessed as tensile strength of wound applied topically qd for 9 days measured on day 10 by tensiometer (reference value: 10.6%). In kind it is functional.
Data set [19] deals with HaCaT. Kind of data set: Wound healing activity in human HaCaT cells assessed as wound closure rate at 1.7 ug/mL after 24 hrs by inverted microscopic analysis. In kind it is functional, cell-based. The method, boiled down:
as §3

The next data set has as its system A-431. Kind of data set: Cytotoxicity against human A431 cells after 24 hrs by neutral red dye uptake assay. In kind it is functional, cell-based. The settings on record: A-431, 24 h. The gist of the method:
(§4)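 Cells kept in DMEM with 10% FBS at 37 °C, 5% CO2. Seeded at 20,000 cells/well, grown 24 h, then exposed 24 h to a concentration series. Neutral red (0.05%) added for 3 h at 37 °C, dye extracted with 1% acetic acid in 50% ethanol, absorbance read at 540 nm. IC50, IC05 and 95% confidence intervals derived from a downhill logistic curve fit.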

Data set [20] relates to HaCaT. Kind of data set: Cytotoxicity against human HaCaT cells after 24 hrs by neutral red dye uptake assay. It is filed as cell-based. The method, boiled down: as §4

SMILES strings stand for the structures. ≈ marks a conversion by molar mass, not a printed value. Calls of active or inactive are those of the source. The calls are words filed in the database; no cut-off is given here.

We go through one compound from ChEMBL document CHEMBL2390932, “(+)-Usnic acid enamines with remarkable cicatrizing properties” (Bioorg Med Chem, 2013).

A word on the inhibition: it is the drop in the measured response relative to a control, in per cent. The IC50 is the concentration needed to halve the response being measured. As to `CC(=O)C1=C(O)C=C2Oc3c(C(C)=O)c(O)c(C)c(O)c3[C@@]2(C)C1=O` [(+)-USNIC ACID], the Activity worked out at 36.1 mg/g with Mus musculus [1]; 1.85% in the data set on Mus musculus [13]; 5.62% in the data set on Mus musculus [14]; 10.25% in the data set with Mus musculus [15]; 14.1% with Mus musculus [16]; 17.04% in the data set on Mus musculus [17]. Also, the Activity came to 19.59% in the data set on Mus musculus [18] and 31.9% in the data set with Rattus norvegicus. Besides, the inhibition in the data set listed under Bos taurus [2] worked out at 14.4%; in the data set filed under Bos taurus [3], 33.1%; with Hathewaya histolytica [4] it was 27.1%; with Hathewaya histolytica [5] it was 51.2%; in data set [6], 22.1%; in data set [7], 36.4%. Also, the result in the data set on HaCaT [8], in the data set with HaCaT [9], with HaCaT [10], in the data set with HaCaT [11], in the data set with HaCaT [12] and in the data set on HaCaT [19] was Active. The IC50 in the data set on A-431 is 15 µg/mL (≈ 43.6 µM); in the data set with HaCaT [20] (Homo sapiens, HaCaT), 24 µg/mL (≈ 69.7 µM). The same compound came in with an IC05 with HaCaT [20] (human, hacat) of 0.5 µg/mL.
